# Columns and labels:
# [1] = test system: patient-derived GBM neural stem cells (GNS); test: Proliferation assay, dose-response series; assay type: cell-based, human; conditions: for selectivity toward GNS and NS compared with fibroblasts: IC50 of BJ/IC50 of any NS or GNS with the lowest IC50, dose series 0.39–50 µM; for IC50: read-out: potency (IC50) toward GNS, panel of six GNS lines
# [2] = test system: G362 cells injected intracranially; test: Intracranial G362 xenograft survival in NSG mice; assay type: in vivo, mouse
# [3] = test system: subcutaneous implanted tumor (G362); test: Subcutaneous GNS xenograft in NSG mice; assay type: in vivo, mouse; conditions: 20 mg/kg intraperitoneally; for reduction of average tumor weight at the endpoint: 5 days on, 2 days off, vs vehicle
# [4] = test system: normal human NS lines (hf5205 and hf6539); test: Neuronal differentiation of normal NS; assay type: cell-based; conditions: with sequential withdrawal of EGF and FGF; VGlut1 expression
# [5] = test system: G481; test: Combination index with TMZ; assay type: cell-based, human; conditions: in combination with TMZ
# Summary of the method: (§1)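 Patient-derived glioblastoma stem cell (GNS) cultures were exposed to temozolomide combined with a test compound (DRD4 antagonist). The combination index (CI) was calculated and plotted against fraction affected (Fa) to judge the interaction.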
# [6] = test system: G362; test: Combination index with TMZ; assay type: cell-based, human; conditions: in combination with TMZ
# Summary of the method: as §1
# [7] = test system: GNS (G362 and G411); test: LC3B+ puncta immunofluorescence; assay type: cell-based, human; conditions: 48 hr; L-741,742 10 µM, PNU 96415E 25 µM
# Summary of the method: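 Adherent, serum-free GNS cultures (G362, G411) were exposed for 48 hr to test compounds (DRD4 antagonists) at 10 µM or 25 µM, or DMSO. LC3B was immunostained, and cells with large LC3B+ puncta were counted (>200 cells per group). Results are the fraction of cells; n = 3, mean ± SEM, unpaired one-tailed t test.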
# [8] = test system: GNS (G411 and G362); test: Flow cytometric cell-cycle analysis of DNA content; assay type: cell-based, human
# Summary of the method: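 GNS lines G411 and G362 were grown as adherent monolayers in serum-free medium. They were exposed to test compounds (DRD4 antagonists) at 10 µM or 25 µM, alongside DMSO control, for 48 hr. DNA-content cell-cycle distribution was then analysed.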
# [9] = test system: GNS, NS and BJ lines; test: Primary screen of neuroactive compounds, growth inhibition; assay type: cell-based, human; conditions: 5 µM, 5 days; hit = greater than 20% growth inhibition vs DMSO
# Summary of the method: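 A 680-compound neuroactive library was screened at 5 µM for 5 days against three human GNS lines, two neural stem cell (NS) lines and BJ fibroblasts. GNS and NS lines were grown as adherent serum-free monolayers. Growth inhibition was calculated relative to DMSO control; a primary hit caused >20% inhibition.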
# [10] = test system: non-NS control cells (BJ, Daoy, U-2 OS, C8-D1A); test: Proliferation assay in non-NS control cell lines; assay type: cell-based; conditions: highest concentration tested 50 µM
# [11] = test system: adenylate cyclase; test: Forskolin-induced cAMP response in GNS; assay type: cell-based, human; conditions: G362 cells, forskolin 30 µM
# Summary of the method: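 G362 GNS cells were stimulated with forskolin (30 µM) to activate adenylate cyclase. Forskolin was given alone or after pretreatment with a DRD4-selective agonist (30 µM). cAMP level was expressed as fold change versus control; n = 3, mean ± SEM.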
# [12] = target: T1, DRD4 receptor (Homo sapiens, UniProt P21917); test: Block of forskolin-induced cAMP response by DRD4 agonist; assay type: cell-based; conditions: G362 cells, pretreatment 30 µM, then forskolin 30 µM
# T1 sequence (P21917 1-419): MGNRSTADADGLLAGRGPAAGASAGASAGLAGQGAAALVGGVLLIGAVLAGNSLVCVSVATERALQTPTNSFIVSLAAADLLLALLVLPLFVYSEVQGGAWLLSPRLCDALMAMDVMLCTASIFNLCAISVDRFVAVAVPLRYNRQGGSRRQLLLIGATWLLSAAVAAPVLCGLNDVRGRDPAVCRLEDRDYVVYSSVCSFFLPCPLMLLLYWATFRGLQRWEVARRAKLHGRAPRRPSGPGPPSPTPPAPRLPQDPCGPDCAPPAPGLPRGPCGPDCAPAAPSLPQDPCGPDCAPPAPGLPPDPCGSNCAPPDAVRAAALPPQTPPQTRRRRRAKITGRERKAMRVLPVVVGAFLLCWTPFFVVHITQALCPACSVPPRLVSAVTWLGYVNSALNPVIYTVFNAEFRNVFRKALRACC
compound,measurement,setting,value
"Nc1ccc(CCN2CCN(c3cccc(C(F)(F)F)c3)CC2)cc1 [LY-165,163]",selectivity toward GNS and NS compared with fibroblasts,[1],more than 8 fold
CN1[C@@H]2CC[C@H]1C[C@@H](OC(=O)c1cc(Cl)cc(Cl)c1)C2 [MDL-72222],selectivity toward GNS and NS compared with fibroblasts,[1],more than 8 fold
"Cc1c(C2CCN(CCc3ccccc3)CC2)noc1-c1ccc(Cl)cc1 [L-741,742]",survival over control,"[2]; 25 mg/kg alone, treatment from 1 week after engraftment",modest but significant benefit in survival
same,survival compared with TMZ alone,[2]; 25 mg/kg combined with TMZ (25 or 12.5 mg/kg gavage),significantly improved survival
same,tumor volume growth vs vehicle control,[3],much slower growth
same,reduction of average tumor weight at the endpoint,[3],40.9%
same,selectivity against GNS compared with NS,[1],8 fold
same,selectivity toward GNS and NS compared with fibroblasts,[1],more than 8 fold
same,IC50,[1],1.5 to 6.2 µM
same,neuronal differentiation of NS,[4],dramatically enhanced neuronal differentiation
same,lowest combination index (CI) value,[5],0.28
same,lowest combination index (CI) value,[6],0.29
same,cells showing large LC3B+ puncta,[7],more than 50%
same,cell-cycle effect,[8],G0/G1 arrest
CSc1ccc2c(c1)N(CCC1CCCCN1C)c1ccccc1S2 (stereo not shown) [thioridazine],primary screen result,[9],hits
O=C(NOC[C@H](O)CO)c1ccc(F)c(F)c1Nc1ccc(I)cc1F [PD 0325901],cell-cycle effect,[8],G0/G1 arrest
PD 168568,IC50,[1],25 to 50 µM
Cl.Cl.Fc1ccc(N2CCN(CCC3OCCc4ccccc43)CC2)cc1 (stereo not shown) [PNU 96415E],tumor volume growth vs vehicle control,[3],much slower growth
same,reduction of average tumor weight at the endpoint,[3],44.3%
same,selectivity against GNS compared with NS,[1],8 fold
same,selectivity toward GNS and NS compared with fibroblasts,[1],more than 8 fold
same,IC50,[1],6.25 µM
same,lowest combination index (CI) value,[5],0.32
same,lowest combination index (CI) value,[6],0.56
same,cells showing large LC3B+ puncta,[7],more than 50%
same,sensitivity of non-NS control cells,[10],not sensitive even at the highest concentration tested
same,cell-cycle effect,[8],G0/G1 arrest
"C=C[C@@]1(C)CC(=O)[C@]2(O)[C@@]3(C)[C@@H](O)CCC(C)(C)[C@@H]3[C@H](O)[C@H](OC(C)=O)[C@@]2(C)O1 [Forskolin, forskolin]",increase in cAMP concentration,[11],2.1 fold
CCC(Oc1ccc(Cl)cc1)C(=O)OC1CC2CCC(C1)N2C (racemic) [(±)-tropanyl-2-(4-chlorophenoxy)butanoate],selectivity toward GNS and NS compared with fibroblasts,[1],more than 8 fold
"Clc1ccc(N2CCN(Cc3c[nH]c4ncccc34)CC2)cc1 [L-745,870]",IC50,[1],3.1 to 6.2 µM
CN1CCN(CCCN2c3ccccc3Sc3ccc(C(F)(F)F)cc32)CC1 [trifluoperazine],primary screen result,[9],hits
"Cc1cc(C)cc(C(=O)OC2CC3CCC(C2)N3C)c1 (stereo not shown) [tropanyl 3,5-dimethylbenzoate]",selectivity toward GNS and NS compared with fibroblasts,[1],more than 8 fold
CCN(CC)CCCC(C)Nc1ccnc2cc(Cl)ccc12 (stereo not shown) [chloroquine],cell-cycle effect,[8],G0/G1 arrest
"CCN(CC)CCOc1ccc(Cc2ccccc2)cc1 [N,N-diethyl-2-(4-(phenylmethyl)phenoxy) ethanamine]",selectivity toward GNS and NS compared with fibroblasts,[1],more than 8 fold
CC(C(O)c1ccc(O)cc1)N1CCC(Cc2ccccc2)CC1.CC(C(O)c1ccc(O)cc1)N1CCC(Cc2ccccc2)CC1.O=C(O)C(O)C(O)C(=O)O (stereo not shown) [ifenprodil tartrate],selectivity against GNS compared with NS,[1],8 fold
same,selectivity toward GNS and NS compared with fibroblasts,[1],more than 8 fold
Cc1cccc(NC(=O)CN2CCC(c3ccccn3)CC2)c1 [A412997],block of forskolin-induced cAMP response,[12],31.3%

# Reference: article PMC5968455 (Cancer cell, 2016)
